Values after ≈ are worked out from the molar mass of the structure shown. Active and inactive are the calls of the source. The calls are words filed in the database; no cut-off is given here.
Experiments:
Klebsiella pneumoniae [1] = assay: Antibiofilm activity against Klebsiella pneumoniae incubated for 24 hrs followed by biofilm resuspension in PBS and measured after 24 hrs; format: functional
How it was run: (§1)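 Biofilms grown 24 h in 96-well plates from overnight cultures standardized to OD600 0.5 in fresh medium (human serum only for S. aureus; TSB for Gram-positives, LB for Gram-negatives). Medium then replaced with fresh medium containing a concentration range above and below MIC, 37°C overnight. After 24 h biofilm resuspended in PBS, serially diluted, plated in duplicate, CFU counted after 24 h at 37°C. Activity relative to untreated; three technical replicates; MBEC50 reported.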

Klebsiella pneumoniae [2] = assay: Antimicrobial activity against Klebsiella pneumoniae isolate 1441 assessed as inhibition of microbial growth in presence of 100 uM efflux pump inhibitor reserpine after 24 hrs; format: functional, organism-based
Staphylococcus aureus [3] = assay: Antimicrobial activity against Staphylococcus aureus USA300 strain FPR3757 infected in mouse model of lethal peritonitis assessed as mouse survival at 2 uM, im dosed 1 hr post infection and measured after 5 days post infection; format: functional, organism-based
How it was run: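 Mice, six per group, infected i.p. with 1 × 10^8 CFU ml−1 S. aureus USA300 FPR3757 in PBS with 5% mucin. Compound given i.m. at 2 μM 1 h later; vehicle 45% w/v (2-hydroxypropyl)-β-cyclodextrin in water i.v.; vancomycin i.v. as control. Monitored twice daily for 5 days, pre-moribund animals euthanized. Survival compared by log-rank test.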

[4] = Induction of hemolysis in human RBC at 10 uM incubated for 15 mins; format: cell-based, Erythrocyte; settings: red blood cells, read-out: Activity
How it was run: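 Human RBCs from whole blood, resuspended 20% v/v in HA buffer (NaCl, CaCl2), compound 10 μM, 15 min at 37°C. Centrifuged 5,500 g for 1 min, supernatant OD543 read. Percent hemolysis against DMF vehicle (0%) and 1.0% Triton X-100 (100%); triplicate.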

Klebsiella pneumoniae [5] = assay: Antimicrobial activity against Klebsiella pneumoniae assessed as inhibition of microbial growth at 45 uM after 24 hrs; format: functional, organism-based
How it was run: (§2)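 Broth microdilution single-concentration read: overnight cultures diluted 1:1000, compound in DMF (≤2.0%) added, 37°C for 24 h, growth inhibition scored visually by lack of turbidity; triplicate. Gram-positives grown in TSB, Gram-negatives in LB.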

Staphylococcus aureus [6] = assay: Bactericidal activity against methicillin-resistant Staphylococcus aureus at MIC measured after drug wash out after 120 mins by time kill assay; format: functional
How it was run: (§3)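 MRSA from stationary phase was regrown 3 h in TSB and seeded at OD600 0.5. […] After 120 min, cells were centrifuged and washed, serially diluted and plated for CFU. Percent recovery is relative to no-drug controls.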

[7] = Cytotoxicity against human A549 cells assessed as cell viability recovery at 225 uM after 48 hrs by MTT assay; format: cell-based; settings: read-out: Activity
How it was run: (§4)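 A549 cells grown in F-12K with L-glutamine, 10% FBS, 1% penicillin-streptomycin, seeded at 1.0 × 10^5 ml−1, allowed to adhere 24 h (37°C, 5% CO2), then exposed to compound in 45% w/v (2-hydroxypropyl)-β-cyclodextrin vehicle for 48 h. MTT 4 h, formazan solubilized in DMSO, absorbance 540 nm. Percent recovery versus vehicle-only; IC50 derived; at least three independent experiments.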

Staphylococcus aureus [8] = assay: Bactericidal activity against Staphylococcus aureus after 24 hrs; format: functional
[9] = Selectivity index, ratio of IC50 for human A549 cells to MIC for Enterococcus faecium
Enterobacter cloacae [10] = assay: Induction of spontaneous mutation in Enterobacter cloacae at 2 to 10 MIC; format: functional, organism-based
Staphylococcus aureus [11] = assay: Bactericidal activity against methicillin-resistant Staphylococcus aureus assessed as cell survival recovery at MIC measured after drug wash out after 120 mins by time kill assay; format: functional; how it was run: as §3
Pseudomonas aeruginosa [12] = assay: Antimicrobial activity against Pseudomonas aeruginosa assessed as inhibition of microbial growth at 45 uM after 24 hrs; format: functional, organism-based; how it was run: as §2
Acinetobacter baumannii [13] = assay: Antimicrobial activity against Acinetobacter baumannii assessed as inhibition of microbial growth at 45 uM after 24 hrs; format: functional, organism-based; how it was run: as §2
Klebsiella pneumoniae [14] = assay: Bactericidal activity against Klebsiella pneumoniae after 24 hrs; format: functional
Enterococcus faecium [15] = assay: Antibiofilm activity against Enterococcus faecium incubated for 24 hrs followed by biofilm resuspension in PBS and measured after 24 hrs; format: functional; how it was run: as §1
[16] = Selectivity index, ratio of IC50 for human A549 cells to MIC for Klebsiella pneumoniae
Enterobacter cloacae [17] = assay: Bactericidal activity against Enterobacter cloacae after 24 hrs; format: functional
[18] = Selectivity index, ratio of IC50 for human A549 cells to MIC for Staphylococcus aureus
Acinetobacter baumannii [19] = assay: Ratio of MIC for Acinetobacter baumannii measured after 8 cycle passage to MIC for wild type Acinetobacter baumannii; format: functional
Acinetobacter baumannii [20] = assay: Bactericidal activity against Acinetobacter baumannii after 24 hrs; format: functional
Staphylococcus aureus [21] = assay: Antimicrobial activity against Staphylococcus aureus assessed as inhibition of microbial growth after 24 hrs; format: functional
How it was run: (§5)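 Broth microdilution against multidrug-resistant clinical ESKAPE isolates. Overnight cultures (TSB for Gram-positives, LB for Gram-negatives) diluted 1:1000 in fresh medium, compound in DMF (≤2.0% DMF) added at decreasing concentrations, 37°C.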

Enterococcus faecium [22] = assay: Antimicrobial activity against Enterococcus faecium assessed as inhibition of microbial growth after 24 hrs; format: functional; how it was run: as §5
[23] = Selectivity index, ratio of IC50 for human A549 cells to MIC for Pseudomonas aeruginosa
A549 = assay: Cytotoxicity against human A549 cells after 48 hrs by MTT assay; format: cell-based; settings: A549, 48 h; how it was run: as §4
Acinetobacter baumannii [24] = assay: Induction of spontaneous mutation in Acinetobacter baumannii at 2 to 10 MIC; format: functional, organism-based
[25] = Cytotoxicity against human A549 cells assessed as cell viability recovery up to 100 uM after 48 hrs by MTT assay; format: cell-based; settings: read-out: Activity; how it was run: as §4
[26] = Selectivity index, ratio of IC50 for human A549 cells to MIC for Enterobacter cloacae
Staphylococcus aureus [27] = assay: Ratio of MIC for Staphylococcus aureus measured after 8 cycle passage to MIC for wild type Staphylococcus aureus; format: functional
Klebsiella pneumoniae [28] = assay: Ratio of MIC for Klebsiella pneumoniae measured after 8 cycle passage to MIC for wild type Klebsiella pneumoniae; format: functional
Staphylococcus aureus [29] = assay: Antimicrobial activity against Staphylococcus aureus assessed as inhibition of microbial growth at 45 uM after 24 hrs; format: functional, organism-based; how it was run: as §2
Enterobacter cloacae [30] = assay: Antimicrobial activity against Enterobacter cloacae assessed as inhibition of microbial growth after 24 hrs; format: functional; how it was run: as §5
Klebsiella pneumoniae [31] = assay: Antimicrobial activity against Klebsiella pneumoniae assessed as inhibition of microbial growth after 24 hrs; format: functional; how it was run: as §5
Enterococcus faecium [32] = assay: Antimicrobial activity against Enterococcus faecium assessed as inhibition of microbial growth at 45 uM after 24 hrs; format: functional, organism-based; how it was run: as §2
[33] = Selectivity index, ratio of IC50 for human A549 cells to MIC for Acinetobacter baumannii
Staphylococcus aureus [34] = assay: Induction of spontaneous mutation in Staphylococcus aureus at 2 to 10 MIC; format: functional, organism-based
Staphylococcus aureus [35] = assay: Antibiofilm activity against Staphylococcus aureus incubated for 24 hrs followed by biofilm resuspension in PBS and measured after 24 hrs; format: functional; how it was run: as §1
Pseudomonas aeruginosa [36] = assay: Antibiofilm activity against Pseudomonas aeruginosa incubated for 24 hrs followed by biofilm resuspension in PBS and measured after 24 hrs; format: functional; how it was run: as §1
Klebsiella pneumoniae [37] = assay: Induction of spontaneous mutation in Klebsiella pneumoniae at 2 to 10 MIC; format: functional, organism-based
Staphylococcus aureus [38] = assay: Effect on bacterial density of methicillin-resistant Staphylococcus aureus at MIC measured over 2 hrs period by time kill assay; format: functional, organism-based
Enterobacter cloacae [39] = assay: Ratio of MIC for Enterobacter cloacae measured after 8 cycle passage to MIC for wild type Enterobacter cloacae; format: functional
Acinetobacter baumannii [40] = assay: Antimicrobial activity against Acinetobacter baumannii assessed as inhibition of microbial growth after 24 hrs; format: functional; how it was run: as §5
Pseudomonas aeruginosa [41] = assay: Antimicrobial activity against Pseudomonas aeruginosa assessed as inhibition of microbial growth after 24 hrs; format: functional; how it was run: as §5
Enterococcus faecium [42] = assay: Induction of spontaneous mutation in Enterococcus faecium at 2 to 10 MIC; format: functional, organism-based
Acinetobacter baumannii [43] = assay: Antibiofilm activity against Acinetobacter baumannii incubated for 24 hrs followed by biofilm resuspension in PBS and measured after 24 hrs; format: functional; how it was run: as §1
Enterobacter cloacae [44] = assay: Antimicrobial activity against Enterobacter cloacae assessed as inhibition of microbial growth at 45 uM after 24 hrs; format: functional, organism-based; how it was run: as §2
Enterococcus faecium [45] = assay: Bactericidal activity against Enterococcus faecium after 24 hrs; format: functional
Pseudomonas aeruginosa [46] = assay: Induction of spontaneous mutation in Pseudomonas aeruginosa at 2 to 10 MIC; format: functional, organism-based; settings: 2 to 10 x MIC
Enterobacter cloacae [47] = assay: Antibiofilm activity against Enterobacter cloacae incubated for 24 hrs followed by biofilm resuspension in PBS and measured after 24 hrs; format: functional; how it was run: as §1
Pseudomonas aeruginosa [48] = assay: Bactericidal activity against Pseudomonas aeruginosa after 24 hrs; format: functional
Staphylococcus aureus [49] = assay: Bactericidal activity against methicillin-resistant Staphylococcus aureus assessed as cell survival recovery at 0.001% measured after drug wash out after 120 mins by time kill assay; format: functional; how it was run: as §3
Staphylococcus aureus [50] = assay: Induction of bacterial cell lysis in methicillin-resistant Staphylococcus aureus assessed as cell recovery at 2% by time kill assay; format: functional
Staphylococcus aureus [51] = assay: Bactericidal activity against methicillin-resistant Staphylococcus aureus assessed as cell survival recovery at 2% measured after drug wash out after 120 mins by time kill assay; format: functional; how it was run: as §3

CCCCCCCN1C(=N)N(CCCC[C@H]2CNC(=N)N2CCCCC2CCCCC2)C[C@@H]1CC1CCCCC1
MBEC50 (Klebsiella pneumoniae [1]): 6.3 µM | growth inhibition (GI) (Klebsiella pneumoniae [2]): Active | Activity (Staphylococcus aureus [3]): Active | hemolysis at 0.25 h, 10 µM [4]: 0.34% | growth inhibition (GI) (Klebsiella pneumoniae [5]): Active | fold change (FC) (Staphylococcus aureus [6]): 2.5 | viability at 48 h, 225 µM [7]: > 50% | MBC90 (Staphylococcus aureus [8]): 3.9 µM (≈ 2.17 µg/mL) | Selectivity Index [9]: >139 | Activity (Enterobacter cloacae [10]): inactive | Survival (Staphylococcus aureus [11]): 0.2% | growth inhibition (GI) (Pseudomonas aeruginosa [12]): Active | growth inhibition (GI) (Acinetobacter baumannii [13]): Active | MBC90 (Klebsiella pneumoniae [14]): 4.5 µM (≈ 2.51 µg/mL) | MBEC50 (Enterococcus faecium [15]): 28 µM | Selectivity Index [16]: >139 | MBC90 (Enterobacter cloacae [17]): 9.6 µM (≈ 5.35 µg/mL) | Selectivity Index [18]: >139 | Ratio (Acinetobacter baumannii [19]): <=8 | MBC90 (Acinetobacter baumannii [20]): 2.8 µM (≈ 1.56 µg/mL) | MIC (Staphylococcus aureus [21]): 1.6 µM | MIC (Enterococcus faecium [22]): 1.6 µM | Selectivity Index [23]: >139 | IC50 (A549): > 225 µM | Activity (Acinetobacter baumannii [24]): inactive | viability at 48 h [25]: > 65% | Selectivity Index [26]: >139 | Ratio (Staphylococcus aureus [27]): 16 | Ratio (Klebsiella pneumoniae [28]): <=8 | growth inhibition (GI) (Staphylococcus aureus [29]): Active | MIC (Enterobacter cloacae [30]): 1.6 µM | MIC (Klebsiella pneumoniae [31]): 1.6 µM | growth inhibition (GI) (Enterococcus faecium [32]): Active | Selectivity Index [33]: >139 | Activity (Staphylococcus aureus [34]): inactive | MBEC50 (Staphylococcus aureus [35]): 7.6 µM | MBEC50 (Pseudomonas aeruginosa [36]): 34 µM | Activity (Klebsiella pneumoniae [37]): inactive | Activity (Staphylococcus aureus [38]): inactive | Ratio (Enterobacter cloacae [39]): <=8 | MIC (Acinetobacter baumannii [40]): 1.6 µM | MIC (Pseudomonas aeruginosa [41]): 1.6 µM | Activity (Enterococcus faecium [42]): inactive | MBEC50 (Acinetobacter baumannii [43]): 14 µM | growth inhibition (GI) (Enterobacter cloacae [44]): Active | MBC90 (Enterococcus faecium [45]): 2.9 µM (≈ 1.62 µg/mL) | Activity (Pseudomonas aeruginosa [46]): inactive | MBEC50 (Enterobacter cloacae [47]): 13 µM | MBC90 (Pseudomonas aeruginosa [48]): 4 µM (≈ 2.23 µg/mL)

CC(C)(C)CC(C)(C)c1ccc(OCCOCC[N+](C)(C)Cc2ccccc2)cc1.[Cl-] [BENZETHONIUM CHLORIDE]
Survival (Staphylococcus aureus [49]): 0%

CCCCCCCCCCCCOS(=O)(=O)[O-].[Na+] [SODIUM LAURYL SULFATE]
Activity (Staphylococcus aureus [50]): 52% | Survival (Staphylococcus aureus [51]): 0%
